From the RNAGym collection of RNA variant scans (doi:10.1126/science.aae0568)
This sample holds only a part of the variants without activity.

B1: tRNA (parent)
chain: GUUCCGUUGGCGUAAUGGUAACGCGUCUCCCUCCUAAGGAGAAGACUGCGGGUUCGAGUCCCGUACGGAACG

Variants of: B1
Test: yeast fitness relative to wild type (ratio to wild type); higher = fitter; tRNA-Arg(CCU), competitive growth, 37 C, YPD
Outline: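 Amplicons of the tRNA-Arg(CCU) gene were sequenced, 100-nucleotide paired-end, from the start population and from each end population of a pooled yeast competition. The competition, in six parallel replicates, lasted 24 hours in YPD at 37°C. Fitness relative to wild type was calculated from changes in genotype frequencies. Genotypes had to have ≥ 100 starting reads, and estimates < 0.5 were set to 0.5.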

Variant	yeast fitness
C5G C30A C34G	≤ 0.5
C5G C11A A20C C29U	≤ 0.5
C5G C30U U54A	0.601
C5G A20C A42U G44A C61G	≤ 0.5
C5A U16G A21C C24U C30A U59G	≤ 0.5
C5G C11U A45C	≤ 0.5
C5G C11G C27G G67U	≤ 0.5
C5A U19A A65C	0.538
C5A U16G A69C	0.69
C5G A43G A70G	0.537
C5G A20U G56A	0.572
C5G C24A	0.96
C5G C24G	0.604
C5G A45C U54G	0.622
C5G A21G G44A	0.59
C5G A21C C61A	≤ 0.5
C5G A14U C27U A42U A43U U47C	≤ 0.5
C5G C22U U26A A65U	≤ 0.5
C5A U32C A36G	0.53
C5A U28C U35C C66U	≤ 0.5
C5G A15C U32C C46U U53G	≤ 0.5
C5G A14U A43U U54C	0.666
C5G C24U C27A G51C G56C	≤ 0.5
C5G A43U	0.719

Variant	yeast fitness
C5G A43C	0.744
C5G A20G A36C A70C	≤ 0.5
C5G C11U A42G C49U	0.548
C5G A15U A69U	0.698
C5G A20U A57U	≤ 0.5
C5A U59A C60U	≤ 0.5
C5G C11U C29A	0.53
C5G C33A A42G A57G	≤ 0.5
C5G A40C	0.638
C5G C11G C31G	≤ 0.5
C5G A20C C22U C24U C55U	≤ 0.5
C5G C11A A40C U59C	≤ 0.5
C5A U26G	0.785
C5G C34G A40G G48C G63A C66U	≤ 0.5
C5A U16A U35C A45G G50A	≤ 0.5
C5G C29A A36G A42C G44A C49U C60U	≤ 0.5
C5G A14U G18A A21U A42G G56C	≤ 0.5
C5G C33U A65C G68C	≤ 0.5
C5G A15G U16A A20G U28A C30A C33A A36U U47C A69C	≤ 0.5
C5G C27G C46G A65G	≤ 0.5
C5G C24U U26C C31U	0.749
C5G A36U C46G C62A A69C	≤ 0.5
C5G A21G G41A	0.503
C5G A20C U54A	0.616

Variant	yeast fitness
C5G C34G C49U C55U	≤ 0.5
C5G A14U G23C C33A	≤ 0.5
C5G A21C U54A A57G	≤ 0.5
C5G A43U U64C	0.703
C5G A36G A43U	0.549
C5G A21G	0.997
C5G A14U U16C G18C U32A G58A	0.542
C5G C11U C22A	≤ 0.5
C5G A15G	0.819
C5G C11G C34U	0.576
C5A U59A A69G	≤ 0.5
C5G C30A A36G	0.568
C5G A15U C29G	≤ 0.5
C5G A65C	0.775
C5G A57C	0.716
C5G C33A A65U	≤ 0.5
C5G A15U U28C	≤ 0.5
C5G A14C U16A C30U G38C G41C C46G	≤ 0.5
C5G A14C C29A C31G	0.529
C5G C22A A37G G50C	0.55
C5G C27G C34G G63C C66U	≤ 0.5
C5A U19A G68C	0.539
C5G A20G A40G G44A C46G C60G C61U G63A	≤ 0.5
C5G A14U A21G G23A C31U G63C U64A C66G	≤ 0.5

Variant	yeast fitness
C5G A20U G25A C31U G41A C55G	≤ 0.5
C5G C30G	0.523
C5G A21G C24U G68A	0.71
C5G A65U C66G	≤ 0.5
C5A U19A C62A	≤ 0.5
C5G A20G A37G C46G A57C	≤ 0.5
C5G A36U A42G A57C	≤ 0.5
C5A U16A A21G C27G C46U	≤ 0.5
C5G A14C G23C G38A G58C A70G	0.545
C5G A20C C29G G38C	0.529
C5G C11U C31U	0.676
C5G A36U C66U	≤ 0.5
C5A U26A G56A A65G	0.565
C5G C24G C30G C31U U35A A36U G44A C60U A70C	≤ 0.5
C5G C31U G41C A43C C60G	≤ 0.5
C5G A15U U53A	≤ 0.5
C5A U16A A45G G50A	0.529
C5G C11A A40C U64C	≤ 0.5
C5G A20G A65U	0.652
C5G C11A A14G G25C C29G A57U C66U	≤ 0.5
C5G A43U C66U A69U	≤ 0.5
C5G C29U G39A G58C A69U	≤ 0.5
C5G A42G C49G A70U	≤ 0.5
C5A U54A C55G A65C	≤ 0.5

Variant	yeast fitness
C5G C27U C46U	0.754
C5G A42G	0.701
C5G A21C A45G A57G G68A	≤ 0.5
C5G C27U A57U	≤ 0.5
C5G C31A A45C	≤ 0.5
C5G C27U G41C C61U C66G	≤ 0.5
C5G A15C C22A G63A A65G	≤ 0.5
C5G C11A A14G G25C C29G	0.517
C5G C29U U54G C60G C62U	≤ 0.5
C5G C29U A42C C55U	≤ 0.5
C5G C11G A42C C49U C62A	≤ 0.5
C5G C11U A42U G68A	≤ 0.5
C5A U19G A43U	0.656
C5G A15U U35A	0.696
C5G C27A A37C C55G	≤ 0.5
C5A U26A A40G G58C G67U	0.56
C5A U28G A42U	≤ 0.5
C5G A36U U59G A65U	≤ 0.5
C5G C34A G50C	≤ 0.5
C5A U16A A45G G50A G56A	≤ 0.5
C5G C22U C27U A36G	≤ 0.5
C5G C30G C31A G50A U54C U59A	0.596
C5G C11G A15C A65C	≤ 0.5
C5G A37U C55G C61G C66G	0.623

Variant	yeast fitness
C5G A20C	0.813
C5G A21G G51A	0.617
C5G A20G C62U C66G	0.663
C5G A15G C24G U32A C34G G68A A69U A70U	0.516
C5A U19G	0.731
C5G A42C G51C A65G	≤ 0.5
C5G C27G C33U G56A A69U	0.52
C5G C33A G41C	≤ 0.5
C5G A36U G41A A65U	0.549
C5G C33A G41C U54C	≤ 0.5
C5A U16C A21C C33U A40G U54G C62G	0.577
C5G A21U C27U U28G C33G A36G	≤ 0.5
C5A U16C U59G	≤ 0.5
C5G C11G A15U U54C C61G A70C	≤ 0.5
C5G A14C C34G	≤ 0.5
C5G A21G U32C C49G A65G	0.553
C5G C34G A69U	≤ 0.5
C5G A14U G18A A21U A42G C62U A65C	≤ 0.5
C5G A20C C33U C62G	≤ 0.5
C5G C11G A14U A15U C29A C60G	≤ 0.5
C5A U16C A45G G50A	≤ 0.5
C5G C34A G39C G52A G58A G63A	≤ 0.5
C5G A20U C30U	≤ 0.5
C5G A15C G58A G67C	≤ 0.5

Variant	yeast fitness
C5G A14U C49A A57G	0.639
C5A U16G A20G C29G	0.601
C5G C29G A43C G52A G67A	≤ 0.5
C5G C11G A14U A15U A69C	≤ 0.5
C5G C11U G25C G52U	0.618
C5G A36U G41A	≤ 0.5
C5G C24G A40U	0.57
C5G C34A	0.702
C5G A14G G17A U32C G56C A69U	≤ 0.5
C5G C30U A65U	≤ 0.5
C5G C31U	0.867
C5G A15U G63A	0.551
C5G A36C A42G C55U C62G A69U	≤ 0.5
C5G C30G A65C C66U	≤ 0.5
C5G A14U A20U G41A A57G	≤ 0.5
C5G A14G A15G C30U A45G U64A	≤ 0.5
C5G C22A A37G	≤ 0.5
C5G A15G C24G U32A C34G U64C G68A A69U A70U	≤ 0.5
C5G C33U G44C	≤ 0.5
C5G A43U C61G	≤ 0.5
C5G C33A A36C C66U	≤ 0.5
C5G C29G G41C	≤ 0.5
C5G C30G G56C C61U A65C	0.616
